ChEMBL document CHEMBL1132694, “Discovery and structure-activity relationships of imidazole-containing tetrahydrobenzodiazepine inhibitors of farnesyltransferase” (J Med Chem, 1999)

What was measured:
[1] = biological target: T1, Protein farnesyltransferase (Homo sapiens, UniProt P49354+P49356); test: Inhibitory activity against human purified recombinant farnesyltransferase (hFT); format: protein-complex assay
In short: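 Purified (>90%) recombinant human FT at 0.3 nM, with 10 μM ZnCl2. Activity was measured as incorporation of tritium from [3H]farnesyl pyrophosphate into recombinant human H-Ras. Result reported as IC50.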

[2] = biological target: T1, Protein farnesyltransferase; test: Phenotypic reversion of H-Ras transformed NIH3T3 cells at 5 uM.; format: functional, cell-based; conditions: Mus musculus
[3] = biological target: T1, Protein farnesyltransferase; test: Phenotypic reversion of H-Ras transformed NIH3T3 cells at 1.25 uM; format: functional, cell-based; conditions: Mus musculus
[4] = test system: Rat1; test: Inhibition of anchorage independent growth of H-Ras transformed Rat-1 cells.; format: functional, cell-based
[5] = biological target: T1, Protein farnesyltransferase; test: Phenotypic reversion of H-Ras transformed NIH3T3 cells by the compound at a concentration of 10 uM; format: functional, cell-based; conditions: Mus musculus
[6] = test system: Mus musculus; test: In vivo antitumor activity against Rat-1 tumors in mice at 90 mg/kg; format: functional
In short: (§1)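 Female athymic Balb/c-background mice (18-22 g) were implanted ip with 1 × 10^6 in vitro-propagated H-Ras-transformed Rat-1 fibroblasts. Dosing was ip, once daily for 7 days from day 1, with compound in 10% ethanol/sterile water given within 1 h of dissolution. Groups were typically 6 treated and 8 control mice. Read-out was median survival as %T/C, with ≥125% counted active (Gehan's generalized Wilcoxon test).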

[7] = test system: Mus musculus; test: In vivo antitumor activity against Rat-1 tumors in mice at 30 mg/kg; format: functional; in short: as §1
[8] = test system: Mus musculus; test: In vivo antitumor activity against Rat-1 tumors in mice at 10 mg/kg; format: functional; in short: as §1
[9] = biological target: T1, Protein farnesyltransferase; test: Inhibition of human purified recombinant farnesyltransferase (hFT) at 90 uM; format: protein-complex assay
[10] = biological target: T1, Protein farnesyltransferase; test: Phenotypic reversion of H-Ras transformed NIH3T3 cells at 1.25/5 uM.; format: functional, cell-based; conditions: Mus musculus
[11] = biological target: T1, Protein farnesyltransferase; test: Inhibition of human purified recombinant farnesyltransferase (hFT) at 15 uM; format: protein-complex assay

| IC50 [1] | Reversion activity [2] | Reversion activity [3] | Structure (SMILES) | EC50 [4] | further results |
| --- | --- | --- | --- | --- | --- |
| 1200 nM |  |  | O=C(N1CCN(Cc2cnc[nH]2)c2ccccc2C1)N(c1ccccc1)c1ccccc1 |  |  |
| 228 nM |  |  | O=C(c1cccc2ccccc12)N1CCN(Cc2cnc[nH]2)c2ccc(Br)cc2C1 |  |  |
| 702 nM |  |  | c1ccc(-c2ccc3c(c2)CN(c2nnnn2-c2ccccc2)CCN3Cc2cnc[nH]2)cc1 |  |  |
| 91 nM |  |  | COc1ccc(C(=O)C(=O)N2CCN(Cc3cnc[nH]3)c3ccc(-c4ccccc4)cc3C2)cc1 |  |  |
| 840 nM |  |  | NCc1ncc(CN2CCN(C(=O)c3cccc4ccccc34)Cc3ccccc32)[nH]1 |  |  |
|  | 0% | 0% | c1ccc(-c2ccc3c(c2)CN(Cc2cccc4ccccc24)CCN3Cc2c[nH]cn2)cc1 |  |  |
| 1100 nM |  |  | O=C(c1cccc2ccccc12)N1CCN(Cc2cncn2Cc2ccccc2)c2ccccc2C1 |  |  |
|  | 90% | 0% | COc1ccc(C(=O)C(=O)N2CCN(Cc3c[nH]cn3)c3ccc(-c4ccccc4)cc3C2)cc1 | 900 nM |  |
| 21000 nM |  |  | O=C(c1cccc2ccccc12)N1CCN(Cc2ncc[nH]2)c2ccccc2C1 |  |  |
| 27000 nM |  |  | COCC[C@H]1CN(C(=O)c2cccc3ccccc23)CCN1C(=O)CCc1cnc[nH]1 |  |  |
| 2970 nM |  |  | c1ccc(-c2ccc3c(c2)CN(Cc2cccc4ccccc24)CCN3Cc2cnc[nH]2)cc1 |  |  |
|  |  |  | O=C(c1ccccc1-c1ccccc1)N1CCN(Cc2c[nH]cn2)c2ccccc2C1 | 700 nM | Reversion activity [5]: 25% |
| 35.5 nM | 0% | 0% | O=C(Nc1ccc2c(c1)N(Cc1c[nH]cn1)CCN(C(=O)c1cccc3ccccc13)C2)NC1CCCCC1 | 4000 nM |  |
| 600 nM |  |  | O=C(c1ccccc1NCc1ccccc1)N1CCN(Cc2cnc[nH]2)c2ccccc2C1 | 2400 nM |  |
| 340 nM |  |  | O=C(c1cccc2ccccc12)N1CCN(CCc2c[nH]cn2)c2ccccc2C1 |  | Reversion activity [5]: 20% |
|  | 20% | 0% | O=C(c1cccc2ccccc12)N1CCN(Cc2c[nH]cn2)c2ccc(C3CCCCC3)cc2C1 |  |  |
| 205 nM |  |  | O=C(N1CCN(Cc2cnc[nH]2)c2ccc(-c3ccccc3)cc2C1)N1CCCc2ccccc21 |  |  |
| 350 nM | 35% | 0% | Cc1cccc2c1N(Cc1c[nH]cn1)CCN(C(=O)c1cccc3ccccc13)C2 | 12000 nM |  |
| 540 nM |  |  | O=C(c1cccc2ccccc12)N1CCN(Cc2cnc[nH]2)c2cc(Cl)ccc2C1 |  |  |
|  | 95% | 85% | O=C(c1ccccc1OC(F)(F)F)N1CCN(Cc2c[nH]cn2)c2ccc(-c3ccncc3)cc2C1 | 160 nM |  |

| IC50 [1] | Reversion activity [2] | Reversion activity [3] | Structure (SMILES) | EC50 [4] | further results |
| --- | --- | --- | --- | --- | --- |
|  | 5% | 0% | N#C/N=C(/Nc1ccc(Cl)cc1)N1CCN(Cc2c[nH]cn2)c2ccc(-c3ccccc3)cc2C1 |  |  |
| 249 nM | 0% | 0% | O=C(c1cccc2ccccc12)N1CCN(Cc2c[nH]cn2)c2cc(NS(=O)(=O)c3ccccc3)ccc2C1 | 11000 nM |  |
| 177 nM | 0% | 0% | O=C(c1cccc2ccccc12)N1CCN(Cc2c[nH]cn2)c2ccc(-c3ccccn3)cc2C1 |  |  |
| 28.5 nM | 75% | 0% | O=C(Nc1ccc2c(c1)N(Cc1c[nH]cn1)CCN(C(=O)c1cccc3ccccc13)C2)c1ccccc1 | 300 nM | T/C [6]: 128% |
| 10000 nM |  |  | COCC[C@H]1CN(C(=O)c2cccc3ccccc23)CCN1CCCc1c[nH]cn1 |  |  |
| 1300 nM |  |  | COCC[C@H]1CN(C(=O)c2cccc3ccccc23)CCN1Cc1c[nH]cn1 |  |  |
| 426 nM | 25% | 0% | O=S(=O)(c1cccc2ccccc12)N1CCN(Cc2c[nH]cn2)c2ccc(-c3ccccc3)cc2C1 |  |  |
| 145 nM | 70% | 0% | O=C(c1cccc2ccccc12)N1CCN(Cc2c[nH]cn2)c2ccc(-c3cccnc3)cc2C1 | 1000 nM |  |
|  |  |  | O=C(c1cccc2ccccc12)N1CCN(Cc2c[nH]cn2)Cc2ccccc21 | 3000 nM | Reversion activity [5]: 0% |
|  | 0% | 0% | CC(=O)Nc1ccc2c(c1)N(Cc1c[nH]cn1)CCN(C(=O)c1cccc3ccccc13)C2 |  |  |
| 1420 nM |  |  | N#CN=C(Nc1ccc(Cl)cc1)N1CCN(Cc2cnc[nH]2)c2ccc(-c3ccccc3)cc2C1 |  |  |
|  | 5% | 0% | O=C(c1cccc2ccccc12)N1CCN(Cc2c[nH]cn2)c2ccc(Br)cc2C1 |  |  |
|  | 0% | 0% | c1ccc(-c2ccc3c(c2)CN(c2nnnn2-c2ccccc2)CCN3Cc2c[nH]cn2)cc1 |  |  |
|  | 95% | 40% | O=C(Nc1ccc2c(c1)N(Cc1c[nH]cn1)CCN(C(=O)c1cccc3ccccc13)C2)OC1CCCCC1 | 110 nM |  |
|  | 90% | 0% | O=C(c1cccc2ccccc12)N1CCN(Cc2c[nH]cn2)c2ccc(-c3ccccc3)cc2C1 | 1600 nM | T/C [7]: 96%; T/C [8]: 136% |
| 34000 nM |  |  | COCC[C@H]1CN(C(=O)c2cccc3ccccc23)CCN1C(=O)Cc1cnc[nH]1 |  |  |
| 590 nM |  |  | O=C(c1cccc2ccccc12)N1CCN(CCCc2ncc[nH]2)c2ccccc2C1 |  |  |
| 2800 nM |  |  | O=C(c1cccc2ccccc12)N1CCN(Cc2cnc[nH]2)Cc2ccccc21 |  |  |
| 1000 nM |  |  | Nc1ccc2c(c1)N(Cc1cnc[nH]1)CCN(C(=O)c1cccc3ccccc13)C2 | 2400 nM |  |
| 3200 nM |  |  | COCC[C@H]1CN(C(=O)c2cccc3ccccc23)CCN1CCc1c[nH]cn1 |  |  |

| IC50 [1] | Reversion activity [2] | Reversion activity [3] | Structure (SMILES) | EC50 [4] | further results |
| --- | --- | --- | --- | --- | --- |
|  | 40% | 0% | O=C(N1CCN(Cc2c[nH]cn2)c2ccc(-c3ccccc3)cc2C1)N1CCCc2ccccc21 |  |  |
| 480 nM |  |  | O=S(=O)(c1cccc2ccccc12)N1CCN(Cc2c[nH]cn2)c2ccccc2C1 |  |  |
|  | 95% | 85% | COc1ccc2ccccc2c1C(=O)N1CCN(Cc2c[nH]cn2)c2ccc(-c3ccccc3)cc2C1 | 550 nM |  |
| 186 nM |  |  | O=C(c1cccc2ccccc12)N1CCN(Cc2cnc[nH]2)c2ccc(C3CCCCC3)cc2C1 |  |  |
| 168 nM |  |  | CC(=O)Nc1ccc2c(c1)N(Cc1cnc[nH]1)CCN(C(=O)c1cccc3ccccc13)C2 |  |  |
| 24 nM |  |  | O=C(c1ccccc1OC(F)(F)F)N1CCN(Cc2cnc[nH]2)c2ccc(-c3ccncc3)cc2C1 |  |  |
|  | 90% | 0% | O=C(c1ccccc1SCCO)N1CCN(Cc2c[nH]cn2)c2ccc(-c3ccccc3)cc2C1 | 200 nM |  |
| 124 nM |  |  | O=C(c1ccccc1SCCO)N1CCN(Cc2cnc[nH]2)c2ccc(-c3ccccc3)cc2C1 |  |  |
|  |  |  | COCC[C@H]1CN(C(=O)c2cccc3ccccc23)CCN1C(=O)c1c[nH]cn1 |  | inhibition [9]: 51% |
| 320 nM |  |  | O=C(c1ccccc1-c1ccccc1)N1CCN(Cc2cnc[nH]2)c2ccccc2C1 |  |  |
| 720 nM |  |  | COC(=O)c1ccccc1S(=O)(=O)N1CCN(Cc2c[nH]cn2)c2ccccc2C1 | 1600 nM |  |
| 700 nM |  |  | O=C(Cc1ccccc1Oc1ccccc1)N1CCN(Cc2c[nH]cn2)c2ccccc2C1 |  |  |
| 460 nM |  |  | O=C(c1cccc2ccccc12)N1CCN(Cc2c[nH]cn2)c2ccccc2C1 | 6000 nM | Reversion activity [5]: 0% |
| 95 nM |  |  | O=C(c1cccc2ccccc12)N1CCN(Cc2cnc[nH]2)c2ccc(-c3ccccc3)cc2C1 |  |  |
|  | 0% |  | O=C(OCc1ccccc1)N1CCN(Cc2c[nH]cn2)c2ccc(-c3ccccc3)cc2C1 |  | Reversion activity [10]: 0%; inhibition [11]: 55% |
| 28 nM |  |  | O=C(Nc1ccc2c(c1)N(Cc1cnc[nH]1)CCN(C(=O)c1cccc3ccccc13)C2)OC1CCCCC1 |  |  |
| 18.1 nM | 45% | 0% | O=C(Nc1ccc2c(c1)N(Cc1c[nH]cn1)CCN(C(=O)c1cccc3ccccc13)C2)C1CCCCC1 | 340 nM | T/C [8]: 138% |
| 58 nM |  |  | COc1ccc2ccccc2c1C(=O)N1CCN(Cc2cnc[nH]2)c2ccc(-c3ccccc3)cc2C1 |  |  |
| 1300 nM |  |  | NCCc1nc(CN2CCN(C(=O)c3cccc4ccccc34)Cc3ccccc32)c[nH]1 |  |  |
| 15.4 nM | 95% | 60% | O=C(c1cccc2ccccc12)N1CCN(Cc2c[nH]cn2)c2ccc(-c3ccncc3)cc2C1 | 200 nM | T/C [6]: 108% |
